Consider six molecules from ChEMBL document CHEMBL4316598, “Synthesis, antiproliferative and apoptosis induction potential activities of novel bis(indolyl)hydrazide-hydrazone derivatives” (Bioorg Med Chem, 2019).

Converted amounts (≈) assume the structure as drawn. The source made the active and inactive calls. The calls are words filed in the database; no cut-off is given here. Some results are limits rather than exact numbers.

Assay [1] deals with MCF7. Kind of assay: Cytotoxicity against human MCF7 cells assessed as reduction in cell viability after 4 hrs by MTT assay. The assay is classed as functional, cell-based. The method in brief: (§1)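 MTT: 10,000–20,000 cells/well attached for 16 h, then washed twice with serum-free RPMI. Treated with 1–200 µM for 4 h, 3 parallel runs per concentration. MTT added for 2 h; medium partly removed and isopropanol added. A590 read. Viability = (A treated − A doxorubicin)/(A medium − A doxorubicin)×100. Mean of three experiments, triplicate wells each.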

Another assay relates to MDA-MB-231. Kind of assay: Cytotoxicity against human MDA-MB-231 cells assessed as reduction in cell viability after 4 hrs by MTT assay. Particulars: MDA-MB-231, 4 h. The assay is classed as functional, cell-based. In a few lines:
as §1

The test system of another assay is FaDu. Kind of assay: Cytotoxicity against human FADU cells assessed as reduction in cell viability after 4 hrs by MTT assay. It is filed as functional, cell-based. In general terms: Formazan colour is commonly taken as a measure of viable cells.
The next assay has as its system HEK293. Put plainly: Cytotoxicity against HEK293 cells assessed as reduction in cell viability after 4 hrs by MTT assay. It is filed as cell-based, Homo sapiens. The method in brief: as §1
In another assay the test system is A549. Put plainly: Cytotoxicity against human A549 cells assessed as reduction in cell viability after 4 hrs by MTT assay. The assay is classed as functional, cell-based. The method in brief: as §1
The test system of another assay is Detroit 562. Kind of assay: Cytotoxicity against human Detroit 562 cells assessed as reduction in cell viability after 4 hrs by MTT assay. It is filed as functional, cell-based. Particulars: Detroit 562, 4 h.
The subject of assay [2] is HeLa. Put plainly: Cytotoxicity against human HeLa cells assessed as reduction in cell viability after 4 hrs by MTT assay. The assay is classed as functional, cell-based. In a few lines: as §1
The nature of assay [3]: Cytotoxicity against human SW680 cells assessed as reduction in cell viability after 4 hrs by MTT assay. It is filed as functional, cell-based.
The test system of a further assay is SCC-25. Put plainly: Cytotoxicity against human SCC25 cells assessed as reduction in cell viability after 4 hrs by MTT assay. The following applies: SCC-25, 4 h. It is filed as functional, cell-based.
The subject of another assay is DU-145. Put plainly: Antiproliferative activity against human DU145 cells by MTS assay. It is filed as functional, cell-based.
Assay [4] concerns MCF7. Kind of assay: Induction of caspase-dependent apoptosis in human MCF7 cells assessed as activation of caspase-3 at 3 uM after 24 hrs by Western blot analysis. The assay is classed as functional, cell-based. In a few lines:
(§2)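 Cleaved caspase-3 immunoblot. Cells were exposed at 1, 3 and 5 µM for 24 h at 37 °C, with paclitaxel 3 µM as positive control. Lysis was in ice-cold Triton X-100 buffer, and protein was measured by BCA. Lysates were separated by electrophoresis, transferred to nitrocellulose and blocked in milk. Primary antibody was applied overnight at 4 °C and secondary for 1 h at 28 °C. Detection was by enhanced chemiluminescence.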

Assay [5] has as its system HeLa. Put plainly: Induction of caspase-dependent apoptosis in human HeLa cells assessed as activation of caspase-3 at 3 uM after 24 hrs by Western blot analysis. The assay is classed as functional, cell-based. The method in brief:
as §2
On the technique in general: A western blot detects proteins with antibodies after separation by electrophoresis.

The mark [6] stands for this setting: Homo sapiens, MCF7, 4 h, read-out: IC50.
Where [7] appears, read: Homo sapiens, A549, 4 h, read-out: IC50.
The mark [8] stands for this setting: Homo sapiens, HeLa, 4 h, read-out: IC50.

Regarding `COc1cccc2c1C(=O)c1c(O)c3c(c(O)c1C2=O)C[C@@](O)(C(=O)CO)C[C@@H]3O[C@H]1C[C@H](N)[C@H](O)[C@H](C)O1` [DOXORUBICIN], the IC50 (usually the concentration needed to halve the response being measured) with MCF7 [1] (setting [6]) was 0.23 to 0.98 µM; in the assay with MDA-MB-231, 3.1 µM; in the assay with FaDu, 0.68 µM; in the assay with HEK293 (Homo sapiens, HEK293, 4 h, read-out: IC50) it was more than 200 µM; with A549 (setting [7]) it was 0.89 to 2.11 µM; in the assay with Detroit 562, 1.26 µM. Also, the IC50 was 0.36 to 1.09 µM in the assay with HeLa [2] (setting [8]), 1.2 µM in assay [3] and 2.24 µM with SCC-25.

In the case of `O=C(N/C=C/c1c[nH]c2ccccc12)C(=O)c1c[nH]c2ccccc12`, in the assay with DU-145, the midpoint of inhibition, the IC50, lay at 7.6 µg/mL (≈ 23.1 µM).

Take `COc1ccc2[nH]cc(/C=N\NC(=O)c3cn(C)c4ccc(Br)cc34)c2c1`: the IC50 entry in the assay with MCF7 [1] (mcf7) was “Not Active”; in the assay on MDA-MB-231 it was 22.7 µM; in the assay on HEK293 (hek293), “Non-Toxic”; in the assay on A549 (setting [7]), 12.8 µM; in the assay on HeLa [2] (setting [8]) it was 14.2 µM.

As to `Cn1cc(C(=O)N/N=C\c2c[nH]c3ccccc23)c2cc(Br)ccc21`, the IC50 result with MCF7 [1] (mcf7) is “Not Active”; in the assay with MDA-MB-231, 14.2 µM; in the assay with HEK293 (hek293), “Non-Toxic”; with A549 (a549), “Not Active”; with HeLa [2] (hela), “Not Active”.

For the molecule `Cn1cc(/C=N\NC(=O)c2cn(C)c3ccccc23)c2ccccc21`, the IC50 with MCF7 [1] (setting [6]) is 31.3 µM; in the assay on MDA-MB-231 it was 18.9 µM; in the assay with HEK293 (hek293), “Non-Toxic”; in the assay with A549 (setting [7]), 19 µM; with HeLa [2] (hela) it was “Not Active”.

For `CC(=O)O[C@H]1C(=O)[C@@]2(C)[C@H]([C@H](OC(=O)c3ccccc3)[C@]3(O)C[C@H](OC(=O)[C@H](O)[C@@H](NC(=O)c4ccccc4)c4ccccc4)C(C)=C1C3(C)C)[C@]1(OC(C)=O)CO[C@@H]1C[C@@H]2O`, the result in the assay with MCF7 [4] and in the assay on HeLa [5] was Active.
